Measurements pooled from the literature.
ADRB1: Beta-1 adrenergic receptor (ADRB1, Homo sapiens, UniProt P08588)
PKN1: Serine/threonine-protein kinase N1 (PKN1, Homo sapiens, UniProt Q16512)
HDAC9: Histone deacetylase 9 (HDAC9, Homo sapiens, UniProt Q9UKV0)

The inhibition of `O=C(O)CNc1cccc(CN(Cc2ccc(-n3cccn3)cc2)S(=O)(=O)c2cccnc2)n1` is reported as 2% (ADRB1; ligand displacement; radioligand; 10 µM).
The remaining activity of `COc1cc(-c2cncc3c2CN(C)Cc2cc(N4CCNCC4)ccc2-3)cc(OC)c1OC` is reported as 102% (PKN1; enzyme activity; inhibitor; 1 µM).
With `O=C(/C=C/c1cccc(OS(=O)(=O)Oc2ccc(C(F)(F)F)cc2)c1)NO` the inhibition was 13% (HDAC9; enzyme activity; inhibitor; fluorescence; 10 µM).
`C=CC(=O)N1CCC(COCC(=O)N2CCN(c3nc(-c4cnc(N)nc4C(F)F)nc(N4CCOC[C@@H]4C)n3)CC2)CC1` has a remaining binding of 100% (PKN1; binding; competition with immobilised ligand; 1 µM).
`CC(C)OC(=O)CNc1cccc(CN(Cc2ccc(-n3cccn3)cc2)S(=O)(=O)c2cccnc2)n1` gave an inhibition of 0% (ADRB1; ligand displacement; radioligand; 10 µM).
With `O=C(NO)c1cc(F)cc(OS(=O)(=O)Oc2ccccc2)c1` the inhibition was 33% (HDAC9; enzyme activity; inhibitor; fluorescence; 10 µM).
The remaining activity of `CNc1ncc2c(/C=C/C(=O)N3CCC(OC)CC3)nn(Cc3cccc(C(F)(F)F)c3)c2n1` is reported as 99% (Cyclin-dependent kinase 18, with cyclin Y (CDK18, Homo sapiens, UniProt Q07002); enzyme activity; inhibitor; radiometric; 1 µM).
The inhibition of `C[C@H]1O[C@H](O[C@H]2[C@H](O)[C@@H](O)[C@@H](O[C@H]3[C@H](O)[C@@H](O)C(O)O[C@@H]3CO)O[C@@H]2CO)[C@H](O)[C@@H](O)[C@@H]1N[C@H]1C=C(CO)[C@@H](O)[C@H](O)[C@H]1O` (some centres unmarked) is reported as 97.5% (Pancreatic alpha-amylase (Homo sapiens, UniProt P04746); enzyme activity; inhibitor; 200 µg/mL).
`Cc1cc([C@@H](C)Nc2ccccc2C(=O)O)c2nc(N3CCC(F)(F)CC3)c(C#N)c(=O)n2c1` gave a remaining binding of 70% (NUAK family SNF1-like kinase 2 (NUAK2, Homo sapiens, UniProt Q9H093); binding; competition with immobilised ligand; 10 µM).
The inhibition of `O=C(NO)c1cncc(OS(=O)(=O)Oc2ccc(-n3ccnc3)cc2)c1` is reported as 49% (HDAC9; enzyme activity; inhibitor; fluorescence; 10 µM).
`N=c1c[n+](N2CCOCC2)[n-]o1` has a KI (inactivation) of 4 µM (NAD-dependent protein deacylase sirtuin-5, mitochondrial (SIRT5, Homo sapiens, UniProt Q9NXA8); enzyme activity; inhibitor).
